Measured values reported in paper PMC2413043 (The Journal of Experimental Medicine, 2008).

Legend:
MKP-1 [1] = experiment: MKP-1 acetylation in mouse liver by immunoprecipitation; type: in vivo; settings: TSA pretreatment 4 h, LPS 16 h; IP MKP-1, blot Ac-Lys
Summary of the method: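 Mice pretreated with TSA for 4 h, then given LPS for 16 h. Liver lysates were immunoprecipitated with anti-MKP-1 and immunoblotted with anti-acetyl-lysine or anti-MKP-1.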

TNF-α and IL-1β = experiment: Liver TNF-α and IL-1β mRNA by RT-PCR; type: in vivo, mouse; settings: liver 4 h after LPS, two representative mice
Summary of the method: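 Mice were dosed with TSA each day from day −2 and challenged with LPS on day 0. Liver RNA was harvested 4 h after LPS. RT-PCR was run for TNF-α and IL-1β, or for COX-2 and CXCL2, with two mice per group.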

NOS2 = experiment: Liver NOS2 protein by immunoblot; type: in vivo, mouse; settings: TSA pretreatment 4 h, LPS 16 h
Summary of the method: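 Mice were pretreated with increasing amounts of TSA for 4 h, then given LPS for 16 h. Liver was harvested and its lysate immunoblotted for NOS2, with MEK1 as the loading control.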

TNF-α, IL-6, and IL-1β = experiment: Inflammatory cytokine RNA levels by Northern blotting in RAW cells; type: cell-based, mouse; settings: RAW cells treated with LPS and TSA 4 h
Summary of the method: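 RAW 264.7 cells (DME, 10% FBS) treated with LPS and TSA for 4 h. Total RNA was isolated with TRIZOL and analysed by Northern blotting with probes for TNF-α, IL-1β and IL-6, with GAPDH as loading control.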

p38 [2] = experiment: Phosphorylation of p38 by immunoblot in RAW cells; type: cell-based, mouse; settings: RAW cells pretreated 30 ng/ml TSA 1 h, 100 ng/ml LPS 30 min
Summary of the method: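 RAW 264.7 cells (DME, 10% FBS) pretreated with TSA 30 ng/ml for 1 h, then LPS 100 ng/ml for 30 min. Whole-cell lysates were immunoblotted with antibodies to phosphorylated and total forms of the MAPK in question.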

MKP-1 [3] = experiment: MKP-1 expression in RAW cells by immunoblot; type: cell-based, mouse; settings: LPS and TSA 1 h
TNF-α = TNF-α in media of primary macrophages by ELISA; type: cell-based, mouse; settings: TSA and LPS, 4 h, n = 2 ± SD
Summary of the method: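 Primary peritoneal macrophages collected by PBS lavage from resting WT or MKP-1−/− mice, not thioglycolate-elicited; the mice were on a C57BL/6J background. Cells stimulated with TSA, LPS or both. After 4 h, TNF-α and IL-1β in the media were measured by ELISA; n = 2, mean ± SD.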

p38 [4] = experiment: Phospho-p38 in primary peritoneal macrophages; type: cell-based, mouse; settings: LPS, TSA or both
Summary of the method: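 Resident (non-thioglycolate-elicited) peritoneal macrophages were collected by PBS lavage from WT and MKP-1−/− mice. Cells were stimulated with LPS, TSA or both, and lysates were immunoblotted for total and phospho-p38.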

MKK3/6 = experiment: Phosphorylation of MKK3/6 by immunoblot in RAW cells; type: cell-based, mouse; settings: TSA 30 ng/ml 1 h and/or LPS 100 ng/ml 30 min
Summary of the method: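 RAW 264.7 cells grown in DME with 10% FBS were pretreated with TSA 30 ng/ml for 1 h, then given LPS 100 ng/ml for 30 min. Lysates were immunoblotted with phospho-specific antibodies to MAPK cascade members (phospho-MKK3/6, phospho-Elk-1).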

phospho-ERK1 = type: cell-based; settings: MKP-1 immunoprecipitated from RAW cells treated with LPS and TSA 4 h
Summary of the method: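 RAW 264.7 cells grown in DME with 10% FBS were treated with LPS plus TSA, or with control, for 4 h. Endogenous MKP-1 was immunoprecipitated from the lysates and incubated with recombinant phospho-p38 or phospho-ERK1. Remaining phosphorylation was detected by immunoblotting with phospho-p38 or phospho-ERK antibodies. The amount of phospho-substrate added was shown as an input lane.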

p38 [5] = experiment: Phospho-p38 in MEFs from MKP-1 heterozygous or KO mice; type: cell-based, mouse; settings: LPS and TSA 30 min
Summary of the method: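 Embryonic fibroblasts from MKP-1+/− or MKP-1−/− mice, grown in DME with 10% FBS, were treated with LPS and TSA for 30 min. Lysates were immunoblotted for phospho-p38 and total p38.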

MKP-1 and p300 = experiment: MKP-1 interaction with p300 by co-immunoprecipitation in RAW cells; type: cell-based, mouse; settings: RAW cells treated with TSA; IP p300, blot MKP-1
MKP-1 and p38 = experiment: MKP-1/p38 association by co-immunoprecipitation in RAW cells; type: cell-based, mouse; settings: co-IP
Summary of the method: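 RAW 264.7 cells were treated with LPS and/or TSA for 1 h. Lysates were immunoprecipitated with anti-p38 or anti-MKP-1, and precipitates were immunoblotted reciprocally for MKP-1 or p38. The experiment was repeated twice.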

MKP-1-ERα and p38 = experiment: MKP-1-ERα/p38 interaction by co-immunoprecipitation in HeLa cells; type: cell-based; settings: 4-HT, LPS and TSA 1 h

## CC(/C=C/C(=O)NO)=C\[C@@H](C)C(=O)c1ccc(N(C)C)cc1 [TSA, trichostatin A]
MKP-1 [1]
  acetylation of MKP-1 in liver: increases acetylation of MKP-1 in vivo
TNF-α and IL-1β
  LPS-induced IL-1β mRNA in liver: decreases
  LPS-induced TNF-α mRNA in liver: decreases
NOS2
  NOS2 steady-state protein levels in liver: decreases NOS2 steady-state protein levels in liver
TNF-α, IL-6, and IL-1β
  expression of IL-1β: inhibits
  expression of IL-6: inhibits
  expression of TNF-α: inhibits
p38 [2]
  LPS-induced phosphorylation of p38: decreases phosphorylation of p38
MKP-1 [3]
  MKP-1 expression: increases the expression of MKP-1 levels
TNF-α
  suppression of TNF-α, MKP-1−/− macrophages: 27%
  suppression of TNF-α, WT macrophages: 87%
p38 [4]
  phospho-p38, WT vs MKP-1−/− primary macrophages: only suppresses phospho-p38 in macrophages from WT mice, not in macrophages from MKP-1^−/− mice
MKK3/6
  phosphorylation of MKK3/6: does not affect phosphorylation of the upstream MAPKK MKK3/6
phospho-ERK1
  removal of phosphate from recombinant phospho-ERK1 by MKP-1: removes more phosphate from recombinant phospho-ERK1 than MKP-1 from control cells
p38 [5]
  phospho-p38 levels, heterozygous vs MKP-1 KO MEFs: decreases phospho-p38 levels in heterozygous cells, but not in MKP-1 KO cells
MKP-1 and p300
  MKP-1 association with p300: MKP-1 associates with p300 in TSA-treated macrophages
MKP-1 and p38; LPS and TSA 1 h
  association between p38 and MKP-1: increases the association between p38 and MKP-1 in cells
MKP-1 and p38; TSA without LPS
  interaction between MKP-1 and p38, TSA alone: increases the interaction between MKP-1 and p38, even in the absence of LPS
MKP-1-ERα and p38; MKP-1(K57R)-ERα
  interaction between mutant MKP-1(K57R) and p38: not able to affect the interaction between mutant MKP-1(K57R) and p38
MKP-1-ERα and p38; MKP-1(WT)-ERα
  interaction between MKP-1(WT) and p38: increases the interaction between MKP-1(WT) and p38
